Data: the RNAGym collection of RNA variant scans (doi:10.1126/science.aae0568)
This sample holds only a part of the variants without activity.

B1: tRNA (parent)
chain: GUUCCGUUGGCGUAAUGGUAACGCGUCUCCCUCCUAAGGAGAAGACUGCGGGUUCGAGUCCCGUACGGAACG

Variants of: B1
Assay: yeast fitness relative to wild type (ratio to wild type); higher = fitter; tRNA-Arg(CCU), competitive growth, 37 C, YPD
Summary of the method: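 For this measurement, the tRNA-Arg(CCU) gene was varied by chemical synthesis at a 3% per-site mutation rate across 69 sites, and each variant was placed at the native genomic locus in Saccharomyces cerevisiae. The pooled strains went through a 24-hour competition in YPD at 37°C in six parallel replicates, with amplicons from start and end populations read by 100-nucleotide paired-end sequencing. Darwinian fitness relative to wild type followed from the change in each genotype's frequency. Genotypes needed ≥ 100 starting reads, and estimates < 0.5 were set to 0.5.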

| Variant | yeast fitness |
| --- | --- |
| C5U A57U G63A | ≤ 0.5 |
| C5A G17C A43U | 0.543 |
| U28A C46A | 0.846 |
| U28C G44A A57G | 0.578 |
| U3A A20U A42C C55G | ≤ 0.5 |
| G17C A20U G52C | ≤ 0.5 |
| U3C C11U C22A C29G C33U U64C A70C | ≤ 0.5 |
| C22G U64C | 0.856 |
| A14G A36G U47A | ≤ 0.5 |
| C24G C31U G50C C60G G63A | 0.545 |
| U32A A45U A69C | 0.706 |
| C31U G39C G52C | ≤ 0.5 |
| U16G G52A | 0.668 |
| G12C A37G G38A A45U A70G | 0.567 |
| C4U A21G U32A A40C C46A | 0.769 |
| U13C C22U G38C G51A A57C | ≤ 0.5 |
| C24U U28C | 0.988 |
| C30G C33G C34U A42U C66U G67C | ≤ 0.5 |
| U19C A45U | 0.923 |
| G9A A36U G51A C61G | ≤ 0.5 |
| U7G C24G A65U C66U | ≤ 0.5 |
| C30G A69G | ≤ 0.5 |
| A14C C34G C49A C61U | ≤ 0.5 |
| A14G U35A A42U C46G G56A A70C | 0.569 |

| Variant | yeast fitness |
| --- | --- |
| U26A U54A | 0.589 |
| U3C U8A U19A | 0.63 |
| U13A G68U | 0.824 |
| C5G A42U G68A | 0.582 |
| G12A A20C U28C | 0.664 |
| U19A G38C C60A | ≤ 0.5 |
| C11G C49U | 0.631 |
| A15C A42G | 0.76 |
| U3G U16A A45U A70G | ≤ 0.5 |
| C11G A42U | 0.608 |
| U8C G50A | 0.773 |
| U2A G52A C61A | ≤ 0.5 |
| C24A U26A C31A | 0.544 |
| U19C G50A C55A G63A C66A | ≤ 0.5 |
| A43U G52A | 0.663 |
| U16C C46G C55G C60G | 0.615 |
| C30U A37U | 0.65 |
| U19G U28A | 0.613 |
| A14U G23A C29G C46A C55G G68A | ≤ 0.5 |
| C5U G50C | 0.699 |
| C4U C22G C33A A36C A43G C55G | 0.742 |
| A15G G25C | 0.987 |
| C34U A36C C46G | ≤ 0.5 |
| A37U A65G | 0.651 |

| Variant | yeast fitness |
| --- | --- |
| C34U G39C A69U | ≤ 0.5 |
| C5U C22G C29A A45U A70C | ≤ 0.5 |
| A20U G48C U53C G68C | ≤ 0.5 |
| C31G G41A A65C | ≤ 0.5 |
| A37G U47A C60A | ≤ 0.5 |
| U16C A36G G68A | 0.556 |
| C4A U8A C24U | ≤ 0.5 |
| U2C U8G C49A C55U C66A A69C | ≤ 0.5 |
| G38C A40C | 1.02 |
| A20C G25C C33U C60A C66G | ≤ 0.5 |
| U2C U28A | 0.563 |
| C22A A45C C66A | ≤ 0.5 |
| A45G C61G A65C A70U | ≤ 0.5 |
| C11G U19G A45C | ≤ 0.5 |
| A21U C27A G41C G44A C55U C62G | 0.648 |
| C24G A45U | 0.557 |
| U13A A45G G58C A69U A70U | 0.603 |
| G58A A65U | 1.04 |
| A14U U26C C31U G68A | ≤ 0.5 |
| C11U G17C A20C | ≤ 0.5 |
| G48A A70U | 1.04 |
| G18C C24G C34U C49A U64C G67A | ≤ 0.5 |
| C5G A15U U35A G50A U54G | ≤ 0.5 |
| G6A A20C C34A A45U C46U A57C | ≤ 0.5 |

| Variant | yeast fitness |
| --- | --- |
| G18A C30U A40G C46U | ≤ 0.5 |
| A15G C24G C29U C34G U35C U54G G67C | ≤ 0.5 |
| G10C C27A A42U C62G | 0.556 |
| G6A A20G A21G C29G | ≤ 0.5 |
| A14G A69G | 0.821 |
| C4A C24G G44C G68U | 0.562 |
| C5G C22U A36C A42G | ≤ 0.5 |
| C29U G38C A43U C55U | 0.516 |
| G9A A21G C29G C31A C34G | ≤ 0.5 |
| C4G C5U C55U | 0.544 |
| G10C C27A C61U | ≤ 0.5 |
| A20U C29U C30G C34A U35A G48C | ≤ 0.5 |
| U3G C11U U19C A20U A42C C49U G56C | ≤ 0.5 |
| A15C C46U A69U | 0.814 |
| C4A C5U U8C U64A | ≤ 0.5 |
| C55A C61U G68A A70G | ≤ 0.5 |
| U8G C29G | 0.55 |
| U13G A14U G17A | ≤ 0.5 |
| A21C C27G U28A C29U C34U | 0.525 |
| G10A A20G U26C G39A | ≤ 0.5 |
| U28A C55G | 0.537 |
| U28A C55A | 0.52 |
| U8A G18C C24A U32C | 0.607 |
| G25A C27G C60A | ≤ 0.5 |

| Variant | yeast fitness |
| --- | --- |
| C4G U8A C31G | ≤ 0.5 |
| G6A G18A G23C U26A C30U U35A A43G | ≤ 0.5 |
| C5G U35A | 0.615 |
| U13G C31A U54C A57U | ≤ 0.5 |
| U2C A57U C62U U64C | ≤ 0.5 |
| C4U A15U A20C G23A G50C | ≤ 0.5 |
| U7A A15G G23A | 0.638 |
| A14G A40G U47C | 0.551 |
| U8C A21G A69C | 0.761 |
| G18A G25C A43U U59A G63A | ≤ 0.5 |
| A21U C29U | 0.588 |
| C11G C34G G48A | ≤ 0.5 |
| U16C A40C A57U | 0.575 |
| U16A U32A A40C C62U | ≤ 0.5 |
| U3G C24U C27G C30A A65U A69U | ≤ 0.5 |
| C31U A42C U47G G52C A57U | ≤ 0.5 |
| C11A G23C G39C C61A C62G A65U | ≤ 0.5 |
| U53A C66U | 0.709 |
| G23A U47A | 0.796 |
| U7C C46U U59G G67U | ≤ 0.5 |
| U3C A43C A69C | 0.762 |
| C11G C29U C61A | ≤ 0.5 |
| C27U G52A U53A C62U | ≤ 0.5 |
| U2C G9U A20C A57G A65C | ≤ 0.5 |

| Variant | yeast fitness |
| --- | --- |
| A15G U35A A70U | 0.572 |
| G25A G48C C62A | 0.611 |
| C4U A69G | 0.901 |
| U3G C5G A20C A43C | 0.557 |
| A15U A43U A65C | 0.569 |
| C4U U28G | 0.772 |
| C55U A57U U64G | 0.585 |
| C11A A36G G56C | ≤ 0.5 |
| C11U C49U A70C | 0.672 |
| G9A U26G C60A | 0.539 |
| U3C C4G A42G A45U C66U | 0.53 |
| U13A A37U | 0.63 |
| G39A A70G | 0.871 |
| C49U U54A C55G | ≤ 0.5 |
| A14C U16G A21G A70U | ≤ 0.5 |
| A42U A69C | 0.959 |
| U3C C27U | 0.941 |
| C11A C46U U53A G63C | ≤ 0.5 |
| C49G G56C G67C | ≤ 0.5 |
| U16G U47A U54A A57U U64A A69U | 0.678 |
| G10A A20C C29G | 0.597 |
| C5G C11A A15G G18A C30G G68A | ≤ 0.5 |
| U7A C29U C31A | ≤ 0.5 |
| A14C C24U U26A G52C | ≤ 0.5 |

| Variant | yeast fitness |
| --- | --- |
| C5U U7A A14G | 0.538 |
| U3A U19C C24U A37G C60G | ≤ 0.5 |
| G18C C29G A36C G44C G50A C66A | ≤ 0.5 |
| A15G C49G | 0.782 |
| C11A U13A A20G C61U A69C | ≤ 0.5 |
| U2G A45C C49U C55U | ≤ 0.5 |
| U8C G23A C34A A42U C46A A57C | ≤ 0.5 |
| A20C C55U G67A | 0.53 |
| A42U C61U A70C | 0.709 |
| U2A U13G U28A A36U G56A C62G U64G | ≤ 0.5 |
| C22G G67A | 0.819 |
| U13C C31U A69U | 0.835 |
| C24G G58C C62U | ≤ 0.5 |
| A15G C34U A40U U54C | ≤ 0.5 |
| G12A U28G U35C | ≤ 0.5 |
| C5U C22U G41C C49G U59G G63A C66U | ≤ 0.5 |
| G17A U28C C46U G63A | ≤ 0.5 |
| G12A A42C | 0.89 |
| G10A U53C | 0.608 |
| C24A G48C A70U | ≤ 0.5 |
| G9A C27G | 0.757 |
| C4A U35C A57U | ≤ 0.5 |
| G23A C27U C34U A45C A70U | 0.57 |
